Four compounds from the M2OR odorant receptor database can be followed below.

Settings in all cases: stereoisomer not certain
One test concerns the target T1, UniProt Q8VG49.
T1 sequence (whole entry): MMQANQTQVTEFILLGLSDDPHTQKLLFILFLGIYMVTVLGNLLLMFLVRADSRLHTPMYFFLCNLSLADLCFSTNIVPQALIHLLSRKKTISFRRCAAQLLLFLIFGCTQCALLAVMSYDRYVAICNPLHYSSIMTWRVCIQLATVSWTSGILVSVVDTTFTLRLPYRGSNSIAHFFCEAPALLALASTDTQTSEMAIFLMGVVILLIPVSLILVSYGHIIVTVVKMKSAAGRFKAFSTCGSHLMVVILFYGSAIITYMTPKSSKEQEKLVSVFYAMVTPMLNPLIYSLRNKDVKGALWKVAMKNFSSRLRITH
Put shortly: (§1)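 Assay methods differ from source to source, frequently being transient luciferase assays in mammalian cell lines. For each receptor–molecule pair, the label responsive (active) applies when the original authors judged the measured signal statistically different from baseline, and non-responsive (inactive) applies otherwise.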

The target of the next test is T2, UniProt Q8VG77.
T2 sequence (whole entry): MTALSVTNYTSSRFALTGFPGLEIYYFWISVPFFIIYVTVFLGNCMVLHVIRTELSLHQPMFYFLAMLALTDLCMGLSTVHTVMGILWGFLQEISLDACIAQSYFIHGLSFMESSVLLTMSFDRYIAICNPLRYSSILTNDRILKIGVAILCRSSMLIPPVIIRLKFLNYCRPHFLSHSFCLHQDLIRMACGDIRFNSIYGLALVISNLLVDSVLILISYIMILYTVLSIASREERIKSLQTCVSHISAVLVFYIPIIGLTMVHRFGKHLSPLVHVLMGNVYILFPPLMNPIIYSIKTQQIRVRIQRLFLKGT
The procedure, abridged:
as §1

For a further test, the target named is T3, UniProt Q8VG96.
T3 sequence (whole entry): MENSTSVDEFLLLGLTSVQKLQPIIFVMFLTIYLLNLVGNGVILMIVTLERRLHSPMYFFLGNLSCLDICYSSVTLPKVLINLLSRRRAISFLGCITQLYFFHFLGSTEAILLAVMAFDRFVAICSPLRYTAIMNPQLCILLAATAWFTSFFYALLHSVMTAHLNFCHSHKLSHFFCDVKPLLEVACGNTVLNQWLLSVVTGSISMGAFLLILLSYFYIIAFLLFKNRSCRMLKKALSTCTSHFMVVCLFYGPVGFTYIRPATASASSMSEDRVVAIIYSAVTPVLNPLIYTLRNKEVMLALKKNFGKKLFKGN
The procedure, abridged: as §1

The next test has as its target T4, UniProt Q8VGC6.
T4 sequence (whole entry): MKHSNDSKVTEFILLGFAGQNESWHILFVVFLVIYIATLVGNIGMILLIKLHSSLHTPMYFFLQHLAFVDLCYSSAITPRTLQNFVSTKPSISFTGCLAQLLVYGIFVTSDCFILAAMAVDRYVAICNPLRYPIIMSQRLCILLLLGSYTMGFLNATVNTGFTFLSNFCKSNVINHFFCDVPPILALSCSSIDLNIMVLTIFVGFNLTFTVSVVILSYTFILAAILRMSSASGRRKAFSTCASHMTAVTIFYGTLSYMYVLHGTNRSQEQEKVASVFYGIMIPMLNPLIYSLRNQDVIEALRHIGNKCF
The procedure, abridged: as §1

A further test has as its target T5, UniProt Q8VGD7.
T5 sequence (whole entry): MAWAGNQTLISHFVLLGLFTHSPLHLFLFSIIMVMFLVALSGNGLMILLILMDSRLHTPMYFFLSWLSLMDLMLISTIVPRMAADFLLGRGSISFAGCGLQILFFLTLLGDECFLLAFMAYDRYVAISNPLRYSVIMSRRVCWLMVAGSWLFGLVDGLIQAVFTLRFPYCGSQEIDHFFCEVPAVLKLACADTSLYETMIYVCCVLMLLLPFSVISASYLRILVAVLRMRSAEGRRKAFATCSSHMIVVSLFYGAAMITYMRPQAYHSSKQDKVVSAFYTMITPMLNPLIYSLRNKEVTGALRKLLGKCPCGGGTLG
The procedure, abridged:
as §1

A further test concerns the target T6, UniProt Q8VGH1.
T6 sequence (whole entry): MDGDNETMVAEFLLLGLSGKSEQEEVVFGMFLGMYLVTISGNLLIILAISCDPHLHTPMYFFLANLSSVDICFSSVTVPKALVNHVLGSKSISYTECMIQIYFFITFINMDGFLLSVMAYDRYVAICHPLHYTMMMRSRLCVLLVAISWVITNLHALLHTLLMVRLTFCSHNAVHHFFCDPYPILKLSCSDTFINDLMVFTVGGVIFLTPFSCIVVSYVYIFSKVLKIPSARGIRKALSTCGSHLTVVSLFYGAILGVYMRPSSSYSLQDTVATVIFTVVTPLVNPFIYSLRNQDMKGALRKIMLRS
Put shortly:
as §1

The target of a further test is T7, UniProt Q8VGJ1.
T7 sequence (whole entry): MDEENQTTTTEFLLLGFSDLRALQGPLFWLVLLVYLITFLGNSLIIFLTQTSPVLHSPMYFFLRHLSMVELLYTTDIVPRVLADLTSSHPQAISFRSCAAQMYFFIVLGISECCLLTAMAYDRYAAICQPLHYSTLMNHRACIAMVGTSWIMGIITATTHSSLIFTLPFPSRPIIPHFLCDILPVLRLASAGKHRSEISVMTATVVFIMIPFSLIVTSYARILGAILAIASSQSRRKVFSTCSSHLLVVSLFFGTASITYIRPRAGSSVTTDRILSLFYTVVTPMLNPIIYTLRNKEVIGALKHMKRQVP
The procedure, abridged:
as §1

The next test concerns the target T8, UniProt Q8VGJ5.
T8 sequence (whole entry): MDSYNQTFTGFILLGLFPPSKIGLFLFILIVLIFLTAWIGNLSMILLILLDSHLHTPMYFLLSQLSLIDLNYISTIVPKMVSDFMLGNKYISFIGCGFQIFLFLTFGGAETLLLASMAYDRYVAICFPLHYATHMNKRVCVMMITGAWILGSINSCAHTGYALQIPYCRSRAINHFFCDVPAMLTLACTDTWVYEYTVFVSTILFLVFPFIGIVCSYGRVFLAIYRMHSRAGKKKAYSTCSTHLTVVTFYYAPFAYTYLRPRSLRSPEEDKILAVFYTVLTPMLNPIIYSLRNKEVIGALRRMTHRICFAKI
Put shortly:
as §1

A further test has as its target T9, UniProt Q8VGL0.
T9 sequence (whole entry): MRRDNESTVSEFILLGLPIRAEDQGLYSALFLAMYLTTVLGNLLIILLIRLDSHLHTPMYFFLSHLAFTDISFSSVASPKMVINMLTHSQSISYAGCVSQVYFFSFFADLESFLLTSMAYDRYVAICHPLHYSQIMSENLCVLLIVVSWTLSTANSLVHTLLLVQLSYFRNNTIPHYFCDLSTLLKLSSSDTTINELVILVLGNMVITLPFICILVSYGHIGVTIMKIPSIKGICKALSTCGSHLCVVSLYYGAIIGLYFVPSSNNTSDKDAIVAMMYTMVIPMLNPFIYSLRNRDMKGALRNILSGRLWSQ
The procedure, abridged:
as §1

A further test has as its target T10, UniProt Q8VGL7.
T10 sequence (whole entry): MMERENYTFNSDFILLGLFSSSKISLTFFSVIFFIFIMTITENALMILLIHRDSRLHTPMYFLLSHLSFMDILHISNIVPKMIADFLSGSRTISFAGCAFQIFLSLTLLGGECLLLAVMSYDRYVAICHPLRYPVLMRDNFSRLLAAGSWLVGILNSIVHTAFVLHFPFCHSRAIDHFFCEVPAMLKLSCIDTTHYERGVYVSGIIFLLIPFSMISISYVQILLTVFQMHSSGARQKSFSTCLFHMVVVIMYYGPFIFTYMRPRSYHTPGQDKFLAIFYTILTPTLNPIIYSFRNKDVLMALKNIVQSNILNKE
Put shortly:
as §1

In a further test the target is UniProt Q8VG28. The procedure, abridged: as §1
Sequence of UniProt Q8VG28 (Q8VG28 as listed by the source): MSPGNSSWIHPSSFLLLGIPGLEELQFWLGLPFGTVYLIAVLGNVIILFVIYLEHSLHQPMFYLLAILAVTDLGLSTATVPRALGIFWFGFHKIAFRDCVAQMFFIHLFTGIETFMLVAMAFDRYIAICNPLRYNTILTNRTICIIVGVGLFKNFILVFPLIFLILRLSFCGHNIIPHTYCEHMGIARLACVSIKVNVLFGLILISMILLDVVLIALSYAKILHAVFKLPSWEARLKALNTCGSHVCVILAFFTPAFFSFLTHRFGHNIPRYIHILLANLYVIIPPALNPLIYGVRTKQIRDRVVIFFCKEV
Another test deals with UniProt Q8VGE3. The procedure, abridged:
as §1

The next test deals with UniProt Q8VGK6. The procedure, abridged: as §1
Sequence of UniProt Q8VGK6 (Q8VGK6 as listed by the source): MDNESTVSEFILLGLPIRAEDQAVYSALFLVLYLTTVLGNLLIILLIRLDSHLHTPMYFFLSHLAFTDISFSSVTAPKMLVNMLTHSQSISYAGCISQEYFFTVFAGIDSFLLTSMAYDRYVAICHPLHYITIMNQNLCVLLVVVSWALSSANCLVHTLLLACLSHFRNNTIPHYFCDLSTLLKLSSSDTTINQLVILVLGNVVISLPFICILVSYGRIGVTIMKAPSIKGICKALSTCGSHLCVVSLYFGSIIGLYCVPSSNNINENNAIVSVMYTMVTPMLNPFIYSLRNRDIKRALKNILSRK

Sequence of UniProt Q8VGE3 (Q8VGE3 as listed by the source): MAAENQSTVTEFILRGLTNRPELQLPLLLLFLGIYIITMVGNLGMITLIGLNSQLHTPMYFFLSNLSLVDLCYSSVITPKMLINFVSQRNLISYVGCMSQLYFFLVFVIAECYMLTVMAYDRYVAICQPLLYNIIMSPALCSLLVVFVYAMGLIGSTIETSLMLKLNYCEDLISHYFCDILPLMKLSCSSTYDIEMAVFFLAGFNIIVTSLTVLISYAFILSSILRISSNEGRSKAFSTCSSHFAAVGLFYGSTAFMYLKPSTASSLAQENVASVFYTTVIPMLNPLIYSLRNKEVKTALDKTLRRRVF

With `CCCCOC(=O)C(C)OC(=O)CCC` (centres undefined), the “odorant receptor agonist call” value with UniProt Q8VG49, in the test with UniProt Q8VG77, with UniProt Q8VG96, in the test with UniProt Q8VGC6, in the test with UniProt Q8VGD7 and with UniProt Q8VGH1 was “inactive” each time. In addition, the “odorant receptor agonist call” value with UniProt Q8VGJ1, in the test with UniProt Q8VGJ5, with UniProt Q8VGL0 and with UniProt Q8VGL7 was “inactive” throughout.
For `CCCC(C)=O`, the “odorant receptor agonist call” value with UniProt Q8VG28, with UniProt Q8VG49, with UniProt Q8VG77, in the test with UniProt Q8VG96, in the test with UniProt Q8VGC6 and with UniProt Q8VGD7 was “inactive” throughout. Besides, the “odorant receptor agonist call” value with UniProt Q8VGH1, with UniProt Q8VGJ1, in the test with UniProt Q8VGJ5, with UniProt Q8VGL0 and with UniProt Q8VGL7 was “inactive” each time.
For the compound `CCC=O`, the “odorant receptor agonist call” value with UniProt Q8VGC6 is “inactive”.
As for `O=c1ccc2ccccc2o1`, the “odorant receptor agonist call” value with UniProt Q8VG49, with UniProt Q8VG77, with UniProt Q8VGC6, with UniProt Q8VGD7, with UniProt Q8VGJ1 and with UniProt Q8VGJ5 was “inactive” throughout. Moreover, the “odorant receptor agonist call” value with UniProt Q8VGL0 and with UniProt Q8VGL7 was “inactive” each time. Also, the “odorant receptor agonist call” value in the test with UniProt Q8VG96, in the test with UniProt Q8VGE3, with UniProt Q8VGH1 and with UniProt Q8VGK6 was “active” each time.
